Assay results taken from paper PMC4857052 (Molecular pharmacology, 2012).
Several values for one entry are separate records, joined by “and”; a condition that tells them apart may be missing. Identical values can stand only once. Like-named read-outs stand apart in the source and are kept apart here.

Experiments:
5FURes T. b. brucei = assay: Alamar blue drug sensitivity assay, 5FURes; assay type: cell-based, Trypanosoma brucei brucei
In short: (§1)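 Bloodstream-form T. b. brucei s427 grown in HMI-9 with 10% FBS at 37°C under 5% CO2. Resistant lines were made by months of stepwise-increasing exposure to the analog, then cloned by limiting dilution. Viability was read by resazurin (Alamar blue) reduction. Thymidine rescue was tested by adding 100 μM thymidine.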

5F-2′dURes cells = assay: Metabolomic analysis of treated 5F-2′dURes cells; assay type: cell-based, Trypanosoma brucei brucei; conditions: 100 μM, 8 hours
5FOARes T. b. brucei = assay: Alamar blue drug sensitivity assay, 5FOARes; assay type: cell-based, Trypanosoma brucei brucei
In short: as §1

5F-2′dURes T. b. brucei = assay: Alamar blue drug sensitivity assay, 5F-2′dURes; assay type: cell-based, Trypanosoma brucei brucei
In short: as §1

[1] = system: DNA of T. brucei bloodstream forms; assay: Incorporation into DNA; assay type: cell-based, Trypanosoma brucei brucei; conditions: 100 μM, 12 hours; natural deoxynucleotides 500-5000-fold above detection limit
In short: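 Bloodstream forms were exposed to 100 μM test compound for 12 h (37°C, 5% CO2), with untreated parallel controls. DNA was extracted by SDS/RNase A lysis overnight at 37°C and phenol/chloroform, then digested with 1000 units exonuclease III at 37°C for 48 h. The digest was mixed 1:3 with acetonitrile, centrifuged, and the supernatant analysed by HILIC–high-resolution LC-MS.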

[2] = system: T. b. brucei bloodstream forms strain 427 WT; assay: Alamar blue drug sensitivity assay, wild-type; assay type: cell-based, Trypanosoma brucei brucei; conditions: for EC50: Trypanosoma brucei
In short: as §1

[3] = system: variant surface glycoprotein; assay: Effect on glycosylation / variant surface glycoprotein content; assay type: cell-based, Trypanosoma brucei brucei; conditions: 100 μM
TbU2 = conditions: read-out: Ki, U2; procyclic forms (PCF); ref De Koning and Jarvis (1998), Papageorgiou et al. (2005), Gudin et al. (2006); cited from earlier work
[4] = system: TbT1 (P1-type nucleoside transporter); assay: [3H]-thymidine transport in bloodstream forms; assay type: cell-based, Trypanosoma brucei brucei; conditions: for effect on [3H]-thymidine transport (in words): bloodstream forms
TbU1 = conditions: procyclic forms (PCF); NE = no effect on uptake at concentration indicated; ref De Koning and Jarvis (1998), Papageorgiou et al. (2005), Gudin et al. (2006); cited from earlier work
5-FOARes trypanosomes = assay: [3H]-orotic acid uptake, 5-FOARes versus wild-type; assay type: cell-based, Trypanosoma brucei brucei; conditions: over 10 min; two experiments
In short: (§2)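 Log-phase cells were washed into HEPES/bicarbonate glucose buffer (pH 7.3) at 1 × 10^8/ml and mixed with an equal volume of [3H]-permeant, with or without unlabeled competitor, at ambient temperature. Uptake was stopped with ice-cold buffer containing saturating unlabeled permeant, then cells were spun through oil. Counts were corrected for nonspecific binding and Km, Vmax and Ki obtained by curve fitting. Runs were in triplicate. Thymidine: 10 μM label, 15 min. Orotic acid: 10 min.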

[5] = system: T. b. brucei bloodstream forms; assay: [3H]-orotic acid uptake, wild-type bloodstream forms; assay type: cell-based, Trypanosoma brucei brucei
[6] = system: s427WT T. b. brucei bloodstream forms; assay: Kinetic parameters of pyrimidine transport in wild-type bloodstream forms; assay type: cell-based, Trypanosoma brucei brucei; conditions: [3H]-permeant; strain s427WT
In short: as §2

[7] = biological target: P1-type nucleoside transporter; assay: [3H]-inosine uptake in bloodstream forms; assay type: cell-based, Trypanosoma brucei brucei; conditions: read-out: Ki for inhibition of inosine uptake; monophasic, n = 4
In short: as §2

5F-2′dURes trypanosomes = assay: [3H]-thymidine uptake in 5F-2′dURes; assay type: cell-based, Trypanosoma brucei brucei
In short: as §2

[8] = resistance factor: IC50(resistant clone)/IC50(WT)

## O=c1[nH]c(=O)n([C@H]2C[C@H](O)[C@@H](CO)O2)cc1F [5Fl-2’-dUrd, 5-fluoro-2′-deoxyuridine]
5FURes T. b. brucei; Trypanosoma brucei, read-out: EC50, 5FURes, Mean
  EC50: 3.2 µM
5FURes T. b. brucei; [8]
  RF, 5FURes: 0.61
5F-2′dURes cells
  increase in dUMP in treated 5F-2′dURes cells relative to untreated wild-type cells: two-fold
5FOARes T. b. brucei; Trypanosoma brucei, read-out: EC50, 5FOARes, Mean
  EC50: 31 µM
5FOARes T. b. brucei; [8]
  RF, 5FOARes: 5.9
5F-2′dURes T. b. brucei; 5F-2′dURes cells
  reduction of sensitivity by addition of 100 μM thymidine: > 600 fold
5F-2′dURes T. b. brucei; Trypanosoma brucei, read-out: EC50, 5F-2′dURes, Mean
  EC50: 4.29 mM
5F-2′dURes T. b. brucei; [8]
  RF, 5F-2′dURes: 825
[1]
  5F-dUMP in DNA digest: No 5F-dUMP was detected
[2]; read-out: EC50, WT, Mean, Alamar blue assay, wild-type sensitive control strain
  EC50: 5.2 µM
[2]; wild-type, thymidine-free HMI-9 with 100 μM thymidine added
  EC50: 18.6 ± 3 µM
[2]; wild-type, thymidine-free version of HMI-9
  EC50: 0.77 ± 0.3 µM
[2]; wild-type
  reduction of sensitivity by addition of 100 μM thymidine: 24 fold
[3]
  changes in variant surface glycoprotein content: no detectable changes

## Nc1ccn([C@@H]2O[C@H](CO)[C@@H](O)[C@H]2O)c(=O)n1 [Cytidine]
TbU2
  Ki: 57 ± 19 nM
[4]
  effect on [3H]-thymidine transport (in words): little or no effect
TbU1
  Ki, U1: NE, 1000

## O=C(O)c1cc(=O)[nH]c(=O)[nH]1 [Orotic acid]
5-FOARes trypanosomes
  reduction of [3H]-orotic acid uptake in 5-FOARes relative to wild-type: 68.1% and 62.8%
[5]
  uptake rate as fraction of the transport rate of [3H]-uracil and [3H]-5-FU: ≤ 1%
[4]
  effect on [3H]-thymidine transport (in words): little or no effect

## Cc1cn([C@H]2C[C@H](O)[C@@H](CO)O2)c(=O)[nH]c1=O [Thymidine]
TbU2
  Ki: 380 ± 70 nM
[6]
  Km: 1.24 ± 0.31 mM
  Vmax: 0.067 ± 0.008 pmol (10^7 cells)^−1s^−1
[4]; 10 μM thymidine, 5-30 min
  rate of [3H]-thymidine transport: 0.0015 ± 0.0003 pmol(10^7 cells)^−1s^−1
[4]; read-out: Km, T1, bloodstream forms (BSF)
  Km: 1.24 ± 0.31 mM
[7]
  Ki: 214 ± 51 µM
TbU1
  Ki, U1: NE, 1000
5F-2′dURes trypanosomes
  increase in thymidine affinity relative to wild-type: > 50 fold
  increase in transport efficiency relative to wild-type: six-fold
5F-2′dURes trypanosomes; 10 μM [3H]-thymidine
  Vmax of [3H]-thymidine uptake: 0.013 ± 0.002 pmol(10^7 cells)^−1s^−1
5F-2′dURes trypanosomes; read-out: Km of [3H]-thymidine uptake, 10 μM [3H]-thymidine
  Km: 22 ± 3 µM
